Laboratory results: ChEMBL document CHEMBL1152399, “Synthesis and fungicidal activity of 3,5-dichloropyrazin-2(1H)-one derivatives” (2009)
In brackets after ≈: the same amount, converted by molar mass.

Columns and labels:
Format in all cases: functional
[1] = system: Saccharomyces cerevisiae; assay: Ratio of MIC for wild type Saccharomyces cerevisiae BY4741 to MIC for CUP5 gene knockout Saccharomyces cerevisiae mutant
[2] = system: Saccharomyces cerevisiae; assay: Ratio of MIC for wild type Saccharomyces cerevisiae BY4741 to MIC for VPS15 gene knockout Saccharomyces cerevisiae mutant
[3] = system: Candida albicans; assay: Antifungal activity against Candida albicans assessed as fungus survival rate at 5 ug/mL in presence of ascorbic acid
Summary of the method: (§1)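 Overnight C. albicans YPD culture diluted in PBS (~2 × 10⁶ cells/mL) and treated with compound in 2% DMSO, with or without 80 mM ascorbic acid, for 5 h at 37 °C. CFU counted, and percentage survival taken against the 2% DMSO control.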

[4] = system: Saccharomyces cerevisiae; assay: Antifungal activity against REG1 gene knockout Saccharomyces cerevisiae mutant after 48 hrs by microtiter plate method
Summary of the method: (§2)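 Yeast deletion mutants grown in YPD in microtiter wells for 48 h at 30 °C. For the retest, 5 µL fivefold serial dilutions of stationary-phase cultures were spotted on YPD with or without compound, and growth was compared with BY4741 after 48 h at 30 °C.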

[5] = system: Saccharomyces cerevisiae; assay: Antifungal activity against CUP5 gene knockout Saccharomyces cerevisiae mutant after 48 hrs by microtiter plate method; summary of the method: as §2
[6] = system: Saccharomyces cerevisiae; assay: Antifungal activity against VMA7 gene knockout Saccharomyces cerevisiae mutant after 48 hrs by microtiter plate method; summary of the method: as §2
[7] = system: Candida albicans; assay: Antifungal activity against Candida albicans assessed as fungus survival rate at 5 ug/mL in absence of ascorbic acid; summary of the method: as §1
[8] = system: Saccharomyces cerevisiae; assay: Ratio of MIC for wild type Saccharomyces cerevisiae BY4741 to MIC for SPT7 gene knockout Saccharomyces cerevisiae mutant
[9] = system: Candida albicans; assay: Antifungal activity against Candida albicans CAI4
Summary of the method: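 C. albicans CAI4 overnight YPD culture diluted in PBS (~2 × 10⁶ cells/mL) and exposed to a range of compound concentrations in 2% DMSO for 5 h at 37 °C, then CFU counted. Survival is the CFU ratio against the 2% DMSO control. MFC is the lowest concentration giving <0.1% survival.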

[10] = system: Saccharomyces cerevisiae; assay: Antifungal activity against SPT7 gene knockout Saccharomyces cerevisiae mutant after 48 hrs by microtiter plate method; summary of the method: as §2
[11] = system: Saccharomyces cerevisiae; assay: Ratio of MIC for wild type Saccharomyces cerevisiae BY4741 to MIC for GET2 gene knockout Saccharomyces cerevisiae mutant
[12] = system: Saccharomyces cerevisiae; assay: Ratio of MIC for wild type Saccharomyces cerevisiae BY4741 to MIC for YKL118W gene knockout Saccharomyces cerevisiae mutant
[13] = system: Saccharomyces cerevisiae; assay: Ratio of MIC for wild type Saccharomyces cerevisiae BY4741 to MIC for AMD1 gene knockout Saccharomyces cerevisiae mutant
[14] = system: Saccharomyces cerevisiae; assay: Antifungal activity against VPH2 gene knockout Saccharomyces cerevisiae mutant after 48 hrs by microtiter plate method; summary of the method: as §2
[15] = system: Saccharomyces cerevisiae; assay: Antifungal activity against ADA2 gene knockout Saccharomyces cerevisiae mutant after 48 hrs by microtiter plate method; summary of the method: as §2
[16] = system: Saccharomyces cerevisiae; assay: Antifungal activity against VPS15 gene knockout Saccharomyces cerevisiae mutant after 48 hrs by microtiter plate method; summary of the method: as §2
[17] = system: Saccharomyces cerevisiae; assay: Antifungal activity against GET2 gene knockout Saccharomyces cerevisiae mutant after 48 hrs by microtiter plate method; summary of the method: as §2
[18] = system: Saccharomyces cerevisiae; assay: Antifungal activity against AMD1 gene knockout Saccharomyces cerevisiae mutant after 48 hrs by microtiter plate method; summary of the method: as §2
[19] = system: Saccharomyces cerevisiae; assay: Ratio of MIC for 3,5-dichloro-6-(chloromethyl)-1-phenylpyrazin-2(1H)-one-resistant Saccharomyces cerevisiae mutant to MIC for wild type Saccharomyces cerevisiae BY4741
[20] = system: Saccharomyces cerevisiae; assay: Antifungal activity against wild type Saccharomyces cerevisiae BY4741 after 48 hrs by microtiter plate method; settings: BY4741, 48 h; summary of the method: as §2
[21] = system: Saccharomyces cerevisiae; assay: Antifungal activity against HTL1 gene knockout Saccharomyces cerevisiae mutant after 48 hrs by microtiter plate method; summary of the method: as §2
[22] = system: Saccharomyces cerevisiae; assay: Ratio of MIC for wild type Saccharomyces cerevisiae BY4741 to MIC for HTL1 gene knockout Saccharomyces cerevisiae mutant
[23] = system: Saccharomyces cerevisiae; assay: Ratio of MIC for wild type Saccharomyces cerevisiae BY4741 to MIC for ADA2 gene knockout Saccharomyces cerevisiae mutant
[24] = system: Saccharomyces cerevisiae; assay: Antifungal activity against 3,5-dichloro-6-(chloromethyl)-1-phenylpyrazin-2(1H)-one-resistant Saccharomyces cerevisiae mutant after 48 hrs by microtiter plate method
[25] = system: Saccharomyces cerevisiae; assay: Ratio of MIC for wild type Saccharomyces cerevisiae BY4741 to MIC for REG1 gene knockout Saccharomyces cerevisiae mutant
[26] = system: Saccharomyces cerevisiae; assay: Antifungal activity against YKL118W gene knockout Saccharomyces cerevisiae mutant after 48 hrs by microtiter plate method; summary of the method: as §2
[27] = system: Saccharomyces cerevisiae; assay: Ratio of MIC for wild type Saccharomyces cerevisiae BY4741 to MIC for VPH2 gene knockout Saccharomyces cerevisiae mutant
[28] = system: Saccharomyces cerevisiae; assay: Ratio of MIC for wild type Saccharomyces cerevisiae BY4741 to MIC for VMA7 gene knockout Saccharomyces cerevisiae mutant
[29] = system: Candida albicans; assay: Induction of reactive oxygen species production in Candida albicans assessed as corrected fluorescence value at 100 ug/mL after 3 hrs by fluorescence assay
Summary of the method: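 C. albicans grown overnight in YPD at 37 °C and resuspended in PBS. Cells mixed with a 100 µg/mL compound solution in 10% DMSO (DMSO alone as control) and held 1 h at 37 °C. 2',7'-dichlorofluorescin diacetate then added; fluorescence read after 3 h (ex 485/em 525 nm). A compound-plus-probe blank without cells was subtracted to give the corrected value.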

For O=c1c(Cl)nc(Cl)c(CCl)n1-c1ccccc1, the Ratio [1] was 5, the Ratio [2] was 5 and the Activity [3] was 64%. For the same compound, the MIC [4] was 0.5 µg/mL (≈ 1.73 µM), the MIC [5] was 0.5 µg/mL (≈ 1.73 µM) and the MIC [6] was 0.5 µg/mL (≈ 1.73 µM). It also gave an Activity [7] of 0.009%, a Ratio [8] of 5 and an MFC [9] of 5 µg/mL (≈ 17.3 µM). For the same compound, the MIC [10] was 0.5 µg/mL (≈ 1.73 µM), the Ratio [11] was 5 and the Ratio [12] was 5. The Ratio [13] was 5, the MIC [14] was 0.5 µg/mL (≈ 1.73 µM) and the MIC [15] was 0.5 µg/mL (≈ 1.73 µM). For the same compound, the MIC [16] was 0.5 µg/mL (≈ 1.73 µM), the MIC [17] was 0.5 µg/mL (≈ 1.73 µM) and the MIC [18] was 0.5 µg/mL (≈ 1.73 µM). For the same compound, the Ratio [19] was 5, the MIC [20] was 2.5 µg/mL (≈ 8.63 µM) and the MIC [21] was 0.5 µg/mL (≈ 1.73 µM). It also gave a Ratio [22] of 5, a Ratio [23] of 5 and an MIC [24] of 12.5 µg/mL (≈ 43.2 µM). It also gave a Ratio [25] of 5, an MIC [26] of 0.5 µg/mL (≈ 1.73 µM) and a Ratio [27] of 5. For the same compound, the Ratio [28] was 5.
Compound COc1ccc(Cn2c(-c3ccc(OC)cc3)c(Cl)nc(Cl)c2=O)cc1 has an MFC [9] of over 100 µg/mL and an Activity [29] of over 500.
For O=c1c(Cl)nc(Cl)cn1Cc1ccccc1, the MFC [9] was 50 µg/mL (≈ 196 µM).
COc1ccc(Cn2c(C)c(Cl)nc(Cl)c2=O)cc1 was tested, and the MFC [9] was over 100 µg/mL.
Cc1ccccc1-c1c(Cl)nc(Cl)c(=O)n1-c1ccccc1 was tested, and the MFC [9] was over 100 µg/mL and the Activity [29] was over 500.
For COCCn1c(-c2ccccc2)c(Cl)nc(Cl)c1=O, the MFC [9] was over 100 µg/mL and the Activity [29] was over 500.
Compound COc1ccc(-n2cc(Cl)nc(Cl)c2=O)cc1 has an MFC [9] of 10 µg/mL (≈ 36.9 µM).
COc1cccc(-c2c(Cl)nc(Cl)c(=O)n2C)c1 showed an MFC [9] of over 100 µg/mL and an Activity [29] of over 500.
With COc1ccc(-c2c(Cl)nc(Cl)c(=O)n2-c2ccccc2)cc1 the MFC [9] was over 100 µg/mL.
Work on O=c1c(Cl)nc(Cl)cn1CCc1ccccc1 yielded an MFC [9] of 50 µg/mL (≈ 186 µM).
With O=c1c(Cl)nc(Cl)cn1C1CCCCC1 the MFC [9] was over 100 µg/mL and the Activity [29] was over 500.
Compound O=c1c(Cl)nc(Cl)cn1CC1CCCCC1 has an MFC [9] of 100 µg/mL (≈ 383 µM).
With COc1ccccc1Cn1c(Cc2ccccc2)c(Cl)nc(Cl)c1=O the MFC [9] was over 100 µg/mL.
Work on O=c1c(Cl)nc(Cl)c(CBr)n1-c1ccccc1 yielded an MFC [9] of 5 µg/mL (≈ 15 µM).
With Cc1c(Cl)nc(Cl)c(=O)n1Cc1ccccc1 the MFC [9] was over 100 µg/mL and the Activity [29] was over 500.
For COc1ccccc1-c1c(Cl)nc(Cl)c(=O)n1-c1ccccc1, the MFC [9] was over 100 µg/mL and the Activity [29] was under 100.
COC(=O)c1ccc(-c2c(Cl)nc(Cl)c(=O)n2-c2ccccc2)cc1 showed an MFC [9] of over 100 µg/mL.
With O=c1c(-c2ccccc2)nc(Cl)c(CCl)n1-c1ccccc1 the MFC [9] was over 100 µg/mL and the Activity [29] was over 500.
For COc1nc(Cl)c(CCl)n(-c2ccccc2)c1=O, the MFC [9] was over 100 µg/mL and the Activity [29] was over 500.
Work on Cc1c(Cl)nc(Cl)c(=O)n1-c1ccccc1 yielded an MFC [9] of over 100 µg/mL.
Compound O=c1c(Cl)nc(Cl)cn1-c1ccccc1 has an MFC [9] of 10 µg/mL (≈ 41.5 µM).
With COc1ccc(Cn2cc(Cl)nc(Cl)c2=O)cc1 the MFC [9] was 50 µg/mL (≈ 175 µM).
